In brackets after ≈: the same amount, converted by molar mass.
Assays:
Staphylococcus aureus [1] = test: Antibacterial activity against tetracycline-resistant Staphylococcus aureus isolate 161 harboring tet(M) gene by CLSI M07-A8 method; type: functional
Procedure, shortened: (§1)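 MICs were determined by CLSI broth microdilution in freshly prepared cation-adjusted Mueller Hinton broth, kept at 4 °C before use. Defibrinated horse blood was added as appropriate. Runs met QC ranges for comparator antibiotics with ATCC quality control strains.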

Streptococcus pneumoniae [2] = test: Antibacterial activity against Streptococcus pneumoniae ATCC 49619 by CLSI M07-A8 method; type: functional
Escherichia coli [3] = test: Inhibition of protein synthesis in Escherichia coli S30 extract by coupled transcription/translation assay; type: functional
Procedure, shortened: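 Coupled transcription/translation used an E. coli S30 extract with a firefly luciferase reporter. Compounds were diluted in water and tested as a three-point titration in duplicate. Reactions ran 1 h at 37 °C and were stopped on ice for 5 min, then luciferase substrate was added and luminescence read. Percent inhibition was calculated against uninhibited controls averaged per plate, and IC50 derived.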

Klebsiella pneumoniae = test: Antibacterial activity against Klebsiella pneumoniae ATCC 13883 by CLSI M07-A8 method; type: functional
Escherichia coli [4] = test: Antibacterial activity against Escherichia coli ATCC 25922 by CLSI M07-A8 method; type: functional
Staphylococcus aureus [5] = test: Antibacterial activity against wild type Staphylococcus aureus Smith ATCC 13709 by CLSI M07-A8 method; type: functional
Escherichia coli [6] = test: Antibacterial activity against tetracycline-resistant Escherichia coli isolate 155 harboring tet(A) gene by CLSI M07-A8 method; type: functional
Procedure, shortened: as §1, with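 “appropriate. The highest concentration tested was 32 μg/mL.” for “appropriate.”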

Staphylococcus aureus [7] = test: Antibacterial activity against tetracycline-resistant Staphylococcus aureus isolate 158 harboring tet(K) gene by CLSI M07-A8 method; type: functional; procedure, shortened: as §1
Streptococcus pneumoniae [8] = test: Antibacterial activity against tetracycline-resistant Streptococcus pneumoniae isolate 160 harboring tet(M) gene by CLSI M07-A8 method; type: functional; procedure, shortened: as §1
in vivo = conditions: Sprague-Dawley, rat, iv, 1 mg/kg
[9] = AUC in Sprague-Dawley rat at 1 mg/kg, iv and 10 mg/kg, po; type: ADME, organism-based; conditions: plasma
Escherichia coli [10] = test: Antibacterial activity against Escherichia coli by CLSI M07-A8 method; type: functional
Staphylococcus aureus [11] = test: Antibacterial activity against Staphylococcus aureus ATCC 13709 infected in iv dosed mouse septicemia model assessed as mouse protection after 48 hrs; type: functional; conditions: ATCC 13709, iv, read-out: PD50
Procedure, shortened: (§2)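 Mice were challenged intraperitoneally with bacteria mixed with 5% mucin. For S. aureus ATCC 13709 (Smith) the inoculum was 2.1 × 10^6 cfu/mouse, and for E. coli ATCC 25922 it was 2.0 × 10^7 cfu/mouse. PD50 in mg/kg was calculated from survival at 48 h.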

Streptococcus pneumoniae [12] = test: Antibacterial activity against Streptococcus pneumoniae by CLSI M07-A8 method; type: functional
Rattus norvegicus = test: Oral bioavailability in Sprague-Dawley rat at 1 mg/kg, iv and 10 mg/kg, po; type: ADME, organism-based; conditions: in vivo
[13] = Clearance in Sprague-Dawley rat at 1 mg/kg, iv and 10 mg/kg, po; type: ADME, organism-based; conditions: in vivo
[14] = Half life in Sprague-Dawley rat at 1 mg/kg, iv and 10 mg/kg, po; type: ADME, organism-based; conditions: in vivo
Staphylococcus aureus [15] = test: Antibacterial activity against Staphylococcus aureus by CLSI M07-A8 method; type: functional
Escherichia coli [16] = test: Antibacterial activity against Escherichia coli ATCC 25922 infected in iv dosed mouse septicemia model assessed as mouse protection after 48 hrs; type: functional; conditions: ATCC 25922, iv, read-out: PD50; procedure, shortened: as §2
Haemophilus influenzae = test: Antibacterial activity against Haemophilus influenzae by CLSI M07-A8 method; type: functional
Staphylococcus aureus [17] = test: Antibacterial activity against Staphylococcus aureus ATCC 13709 infected in mouse septicemia model assessed as mouse survival at 0.05 to 10 mg/kg, iv after 48 hrs; conditions: dose mg/kg 0.05-10

Row | Compound | MIC (Staphylococcus aureus [1]) [µg/mL] | MIC (Streptococcus pneumoniae [2]) [µg/mL] | IC50 (Escherichia coli [3]) [µg/mL] | MIC (Klebsiella pneumoniae) [µg/mL] | MIC (Escherichia coli [4]) [µg/mL] | MIC (Staphylococcus aureus [5]) [µg/mL] | MIC (Escherichia coli [6]) [µg/mL] | MIC (Staphylococcus aureus [7]) [µg/mL] | MIC (Streptococcus pneumoniae [8]) [µg/mL] | other results
1 | CN(C)[C@@H]1C(O)=C(C(N)=O)C(=O)[C@@]2(O)C(O)=C3C(=O)c4c(O)c(N)nc(Cl)c4C[C@H]3C[C@@H]12 | 4 (≈ 8.6 µM) | 0.016 (≈ 0.0344 µM) | 1.1 (≈ 2.37 µM) | 0.5 (≈ 1.08 µM) | 0.25 (≈ 0.538 µM) | 0.016 (≈ 0.0344 µM) | > 32 | 8 (≈ 17.2 µM) | 4 (≈ 8.6 µM) | 
2 | CN(C)CCCNc1nc(Cl)c2c(c1O)C(=O)C1=C(O)[C@]3(O)C(=O)C(C(N)=O)=C(O)[C@@H](N(C)C)[C@@H]3C[C@@H]1C2.Cl | 8 | 1 | 0.58 | 16 | 8 | 2 | > 32 | 2 | 4 | 
3 | CN(C)CC(C)(C)CNc1nc(Cl)c2c(c1O)C(=O)C1=C(O)[C@]3(O)C(=O)C(C(N)=O)=C(O)[C@@H](N(C)C)[C@@H]3C[C@@H]1C2.Cl | 2 | 0.016 | 0.7 | 2 | 0.5 | 0.5 | 8 | 0.125 | 0.125 | Vd (in vivo): 1.26 L/kg; AUC [9]: 4870 ng·h/mL; MIC50 (Escherichia coli [10]): 1 µg/mL; MIC90 (Escherichia coli [10]): 4 µg/mL; ED50 (Staphylococcus aureus [11]): 0.36 mg/kg; MIC (Streptococcus pneumoniae [12]): ≤ 0.016 µg/mL; MIC50 (Streptococcus pneumoniae [12]): ≤ 0.016 µg/mL; MIC90 (Streptococcus pneumoniae [12]): 0.063 µg/mL; F (Rattus norvegicus): 0.8%; clearance [13]: 3.37 mL/min/kg; half-life [14]: 4.3 h; MIC50 (Staphylococcus aureus [15]): 0.125 µg/mL; MIC90 (Staphylococcus aureus [15]): 2 µg/mL; ED50 (Escherichia coli [16]): 17 mg/kg; MIC50 (Haemophilus influenzae): 1 µg/mL; MIC90 (Haemophilus influenzae): 1 µg/mL
4 | CN(C)[C@@H]1C(O)=C(C(N)=O)C(=O)[C@@]2(O)C(O)=C3C(=O)c4c(O)c(-c5ccccc5)nc(Cl)c4C[C@H]3C[C@@H]12.Cl | 2 | 8 |  | > 32 | > 32 | 1 | > 32 | 1 | 8 | 
5 | CN(C)c1nc(NC(=O)CNC(C)(C)C)c(O)c2c1C[C@H]1C[C@H]3[C@H](N(C)C)C(O)=C(C(N)=O)C(=O)[C@@]3(O)C(O)=C1C2=O.Cl | 32 | 4 | 0.71 | > 32 | 32 | 16 | > 32 | 8 | 4 | 
6 | CCCNc1nc(N(C)C)c2c(c1O)C(=O)C1=C(O)[C@]3(O)C(=O)C(C(N)=O)=C(O)[C@@H](N(C)C)[C@@H]3C[C@@H]1C2.Cl.Cl | > 32 | 8 | 3.4 | > 32 | 32 |  | > 32 |  | > 32 | 
7 | CN(C)[C@@H]1C(O)=C(C(N)=O)C(=O)[C@@]2(O)C(O)=C3C(=O)c4c(O)c(N)nc(F)c4C[C@H]3C[C@@H]12.Cl.Cl | 2 | 0.063 | 0.93 | 1 | 0.25 | 0.063 | > 32 | 8 | 2 | 
8 | CN(C)[C@@H]1C(O)=C(C(N)=O)C(=O)[C@@]2(O)C(O)=C3C(=O)c4c(O)c(NC(=O)CNC(C)(C)C)nc(F)c4C[C@H]3C[C@@H]12.Cl.Cl | 16 | 2 | 0.36 | 16 | 8 | 4 | > 32 | 16 | 8 | 
9 | CCCNc1nc(F)c2c(c1O)C(=O)C1=C(O)[C@]3(O)C(=O)C(C(N)=O)=C(O)[C@@H](N(C)C)[C@@H]3C[C@@H]1C2.Cl.Cl | 2 | 4 | 2.8 | 8 | 2 | 0.25 | 16 | 0.25 | 4 | 
10 | CN(C)[C@@H]1C(O)=C(C(N)=O)C(=O)[C@@]2(O)C(O)=C3C(=O)c4c(cnc(-c5ccccc5)c4O)C[C@H]3C[C@@H]12.Cl.Cl | 8 | 2 |  | 32 | 16 | 4 | > 32 | 16 | 8 | 
11 | CN(C)c1ncc(O)c2c1C[C@H]1C[C@H]3[C@H](N(C)C)C(O)=C(C(N)=O)C(=O)[C@@]3(O)C(O)=C1C2=O.Cl.Cl | 16 | 0.063 | 0.76 | 0.25 | 0.125 | 0.031 | > 32 | 2 | 8 | Vd (in vivo): 4.18 L/kg; AUC [9]: 1090 ng·h/mL; MIC50 (Escherichia coli [10]): 0.25 µg/mL; MIC90 (Escherichia coli [10]): > 32 µg/mL; ED50 (Staphylococcus aureus [11]): < 0.3 mg/kg; MIC50 (Streptococcus pneumoniae [12]): 2 µg/mL; MIC90 (Streptococcus pneumoniae [12]): 4 µg/mL; F (Rattus norvegicus): 12.7%; clearance [13]: 15.3 mL/min/kg; half-life [14]: 3.1 h; MIC (Staphylococcus aureus [15]): ≤ 0.016 µg/mL; MIC50 (Staphylococcus aureus [15]): ≤ 0.016 µg/mL; MIC90 (Staphylococcus aureus [15]): 16 µg/mL; ED50 (Escherichia coli [16]): 4.3 mg/kg; Survival (Staphylococcus aureus [17]): 100%; MIC50 (Haemophilus influenzae): 0.5 µg/mL; MIC90 (Haemophilus influenzae): 2 µg/mL
12 | CCCNc1nc(Cl)c2c(c1O)C(=O)C1=C(O)[C@]3(O)C(=O)C(C(N)=O)=C(O)[C@@H](N(C)C)[C@@H]3C[C@@H]1C2.Cl.Cl.Cl | 1 | 0.25 | 5.3 | 8 |  | 0.063 | 16 | 0.5 | 4 | 
13 | CN(C)[C@@H]1C(O)=C(C(N)=O)C(=O)[C@@]2(O)C(O)=C3C(=O)c4c(O)c(NC(=O)CNC(C)(C)C)nc(Cl)c4C[C@H]3C[C@@H]12.Cl.Cl.Cl | 32 | 1 | 0.78 | 8 | 4 | 2 | > 32 | 32 | 16 | 
14 | CN(C)c1cc(CNCC(C)(C)C)c(O)c2c1C[C@H]1C[C@H]3[C@H](N(C)C)C(O)=C(C(N)=O)C(=O)[C@@]3(O)C(O)=C1C2=O [OMADACYCLINE] | 2 (≈ 3.59 µM) | 0.031 (≈ 0.0557 µM) |  | 2 (≈ 3.59 µM) | 2 (≈ 3.59 µM) | 0.5 (≈ 0.898 µM) | 16 (≈ 28.7 µM) | 0.25 (≈ 0.449 µM) | 0.125 (≈ 0.225 µM) | 
15 | CN(C)[C@@H]1C(O)=C(C(N)=O)C(=O)[C@@]2(O)C(O)=C3C(=O)c4c(O)cccc4[C@@](C)(O)[C@H]3C[C@@H]12 [TETRACYCLINE] |  | 0.25 (≈ 0.563 µM) |  |  |  |  | > 32 |  |  | MIC90 (Escherichia coli [10]): > 64 µg/mL; ED50 (Staphylococcus aureus [11]): 0.35 mg/kg; MIC (Streptococcus pneumoniae [12]): 0.125 µg/mL (≈ 0.281 µM); MIC50 (Staphylococcus aureus [15]): 0.125 µg/mL (≈ 0.281 µM); MIC90 (Staphylococcus aureus [15]): > 64 µg/mL; ED50 (Escherichia coli [16]): 17 mg/kg; MIC (Haemophilus influenzae): 0.25 µg/mL (≈ 0.563 µM)
16 | CN(C)c1cc(NC(=O)CNC(C)(C)C)c(O)c2c1C[C@H]1C[C@H]3[C@H](N(C)C)C(O)=C(C(N)=O)C(=O)[C@@]3(O)C(O)=C1C2=O [TIGECYCLINE] | 0.125 (≈ 0.213 µM) | 0.016 (≈ 0.0273 µM) | 0.47 (≈ 0.803 µM) | 0.125 (≈ 0.213 µM) | 0.125 (≈ 0.213 µM) | 0.063 (≈ 0.108 µM) | 0.5 (≈ 0.854 µM) | 0.063 (≈ 0.108 µM) | 0.016 (≈ 0.0273 µM) | Vd (in vivo): 6.12 L/kg; AUC [9]: 1050 ng·h/mL; MIC50 (Escherichia coli [10]): 0.25 µg/mL (≈ 0.427 µM); MIC90 (Escherichia coli [10]): 0.5 µg/mL (≈ 0.854 µM); ED50 (Staphylococcus aureus [11]): 0.35 mg/kg; MIC (Streptococcus pneumoniae [12]): ≤ 0.016 µg/mL; MIC50 (Streptococcus pneumoniae [12]): ≤ 0.016 µg/mL; MIC90 (Streptococcus pneumoniae [12]): ≤ 0.016 µg/mL; F (Rattus norvegicus): 1.1%; clearance [13]: 15.5 mL/min/kg; half-life [14]: 4.6 h; MIC50 (Staphylococcus aureus [15]): 0.063 µg/mL (≈ 0.108 µM); MIC90 (Staphylococcus aureus [15]): 1 µg/mL (≈ 1.71 µM); ED50 (Escherichia coli [16]): 2.1 mg/kg; MIC50 (Haemophilus influenzae): 0.5 µg/mL (≈ 0.854 µM); MIC90 (Haemophilus influenzae): 0.5 µg/mL (≈ 0.854 µM)
